AHR act: human AHR activation. activation, % at 5 µM. AID 2796. 320,000 tested, 2.5% active. AHR-responsive luciferase reporter cells, luminescence. P35869; in the data active = activation above about 47%;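 also: 0% = vehicle wells and 100% = reference agonist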
HTR2A ag: activates the mouse 5-HT2A serotonin receptor; 360,000 tested, 0.66% active; activation, % at 7.6 µM; P35363; AID 624169; CHO-K1 mHTR2A beta-arrestin complementation, luminescence; percent of 30 µM serotonin response;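 active = activation above a run cutoff, the mean activation of all tested compounds plus 3 SD, cut at about 14% in these data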;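 also: 0% = plate median of compound wells and 100% = 30 µM serotonin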
Target sequence (P35363 whole entry, looked up): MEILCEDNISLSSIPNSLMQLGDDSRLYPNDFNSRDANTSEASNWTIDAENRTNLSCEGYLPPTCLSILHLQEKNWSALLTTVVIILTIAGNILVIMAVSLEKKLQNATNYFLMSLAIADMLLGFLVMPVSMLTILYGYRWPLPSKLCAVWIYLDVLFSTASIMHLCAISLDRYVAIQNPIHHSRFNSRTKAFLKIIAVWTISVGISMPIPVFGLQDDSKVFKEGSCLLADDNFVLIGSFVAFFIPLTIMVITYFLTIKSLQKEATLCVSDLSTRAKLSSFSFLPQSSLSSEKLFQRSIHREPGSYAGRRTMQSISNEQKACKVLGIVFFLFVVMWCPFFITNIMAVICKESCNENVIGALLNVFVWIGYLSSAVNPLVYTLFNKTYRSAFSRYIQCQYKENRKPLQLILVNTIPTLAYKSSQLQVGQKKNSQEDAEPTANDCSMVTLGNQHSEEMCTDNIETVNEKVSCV
MsrA inhibitor: inhibits bovine methionine sulfoxide reductase A; purified bovine MsrA, absorbance read-out; inhibition, % at 15.5 µM; 360,000 tested, 0.75% active; AID 651718; in the data active = inhibition above about 4.5%;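 also: 0% = vehicle wells with enzyme and 100% = reference inhibitor wells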
Tb MetRS inh: blocks T. brucei methionyl-tRNA synthetase activity | AID 624268 | purified T. brucei MetRS, ATP depletion, Kinase-Glo luminescence | 360,000 tested, 0.4% active | inhibition, % at 11.9 µM;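 active = inhibition above a per-plate cutoff of the control wells' mean inhibition plus 3 SD, cut at about 5.5% in these data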;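 also: 0% = DMSO wells median and 100% = median of wells with control inhibitor compound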
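Assay system: T. brucei methionyl-tRNA synthetase, purified | Medium: HEPES buffer with MgCl2, KCl, DTT, spermine, BSA, pyrophosphatase | Compound: 11.9 µM single point | Incubation: 15 min enzyme-compound preincubation, 2 h reaction, 10 min detection, 25 °C | Measured by: Kinase-Glo luciferase luminescence reporting remaining unconsumed ATP | Measure: % inhibition normalized to control-well medians | Replication: Singlicate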
AI-2 QS mod: Vibrio harveyi AI-2 quorum sensing modulation | 300,000 tested, 0.4% active | activity change, % at 7.5 µM | Vibrio harveyi JMH597 AI-2 luminescence/OD600 ratio, 9 h; stronger effect = lower value; strain lacks LuxN and CqsS sensors; 0 = neutral-control median | AID 2094; in the data active = activity change below about -75%, passing the limit was not always enough;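 also: luminescence divided by OD600 gain over 9 h not by final OD600 alone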
bovine MsrA act: activates bovine MsrA enzyme. purified bovine MsrA, absorbance read-out. activation, % at 10.6 µM. 360,000 tested, 0.3% active. AID 602163; in the data active = activation above about 7.5%;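 also: 0% = vehicle and 100% = reference activator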
Tb MetRS conf: confirmation of Trypanosoma brucei MetRS inhibitors | shares compounds with Tb MetRS inh | T. brucei MetRS enzyme, luminescence (ATP depletion) | inhibition, % at 11.9 µM | 1,400 tested, 93% active; in the data active = inhibition above about 7%
Jurkat cytotox: Jurkat T cell cytotoxicity for MetRS hits; shares compounds with Tb MetRS inh; Jurkat cells viability, ATP luminescence; inhibition, % at 8.3 µM; 1,400 tested, 12% active; AID 624413; in the data active = inhibition above about 15%;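 also: 0% = vehicle and 100% = reference inhibitor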
TbMetRS FP orth: orthogonal test for Trypanosoma brucei MetRS inhibitors | shares compounds with Tb MetRS inh | inhibition, % at 11.9 µM | purified T. brucei MetRS, fluorescence polarization | AID 651607 | 1,400 tested, 44% active; in the data active = inhibition above about 17%;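 also: 0% = vehicle wells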
* hit, by the source's call. This is a sample that favours compounds with a hit; in the whole collection about 4.4% have one here.

`Cc1ccc(C(CNC(=O)Nc2ccc(Cl)cc2)N2CCN(C)CC2)cc1` (centres undefined) gave AHR act -0.3, HTR2A ag -7.0, MsrA inhibitor -0.3, Tb MetRS inh 8.1*, AI-2 QS mod 5.1, bovine MsrA act -4.0, Tb MetRS conf 30.1*, Jurkat cytotox 9.7 and TbMetRS FP orth 10.4.
O=C(CSc1nc2ncc(Br)cc2[nH]1)c1ccc([N+](=O)[O-])cc1 was read as AHR act 36.1, HTR2A ag 0.2, MsrA inhibitor 1.4, Tb MetRS inh 18.2*, AI-2 QS mod 15.8, bovine MsrA act 2.4, Tb MetRS conf 51.7*, Jurkat cytotox 1.9 and TbMetRS FP orth 24.2*.
`O=C(NCCCc1nc2ccccc2[nH]1)c1ccco1` gave AHR act 20.1, HTR2A ag 4.4, MsrA inhibitor -0.8, Tb MetRS inh -0.2, AI-2 QS mod 17.9 and bovine MsrA act -2.0.
For CCCCn1c(NS(=O)(=O)c2ccc(C)cc2)c(S(=O)(=O)c2ccccc2)c2nc3ccccc3nc21 the results were AHR act 7.7, HTR2A ag 8.8, MsrA inhibitor 0.4, Tb MetRS inh 8.7*, AI-2 QS mod -21.0, bovine MsrA act -11.9, Tb MetRS conf 8.9*, Jurkat cytotox -0.3 and TbMetRS FP orth 5.7.
Screening Cc1ccccc1S(=O)(=O)N1CCCc2nc(-c3ccc(Br)cc3)ccc21 returned MsrA inhibitor 0.2.
CCOC(=O)c1c(N)n(CCOC(=O)c2cccs2)c2nc3ccccc3nc12 was read as AHR act 8.4, HTR2A ag 0.0, MsrA inhibitor 2.3, Tb MetRS inh 7.3*, AI-2 QS mod 19.3, bovine MsrA act -7.7, Tb MetRS conf 5.7*, Jurkat cytotox 5.9 and TbMetRS FP orth 2.0.
`CC(C)C[C@H]1CN(CCCC[C@@H]2CNC(=O)C(=O)N2Cc2ccccc2)C(=O)C(=O)N1CCc1ccccc1` gave HTR2A ag -1.9, MsrA inhibitor 3.3, Tb MetRS inh -0.8 and bovine MsrA act -2.6.
For CCC1(c2ccccc2)NC(=O)N(CC(=O)Nc2ccc(S(=O)(=O)N3CC(C)CC(C)C3)cc2)C1=O (centres undefined) the results were AHR act 1.0, HTR2A ag -5.5, MsrA inhibitor -0.4, Tb MetRS inh -0.4, AI-2 QS mod 30.4 and bovine MsrA act -1.2.
`CC1(C)NC(=O)N(CCCOc2ccc(Br)cc2Cl)C1=O` gave AHR act 9.8, HTR2A ag -0.3, MsrA inhibitor 1.1, Tb MetRS inh 10.7*, AI-2 QS mod 24.2, bovine MsrA act -2.0, Tb MetRS conf 24.3*, Jurkat cytotox -6.6 and TbMetRS FP orth 104.3*.
CC(=O)Nc1ccc(NC2=C(Cl)C(=O)c3ccccc3C2=O)cc1 was read as MsrA inhibitor -0.1 and AI-2 QS mod 20.5.
Screening CCOC(=O)C1CCCN(C(=O)c2ccc(S(=O)(=O)Nc3ccccc3OC)cc2)C1 (centres undefined) returned AHR act -1.3, HTR2A ag -1.4, MsrA inhibitor 2.8, Tb MetRS inh -0.3 and bovine MsrA act -4.0.
COc1ccc(OCC(O)CNC(=O)Nc2ccccc2)cc1 (centres undefined) was read as AHR act 0.1, HTR2A ag -1.7, MsrA inhibitor -0.7, Tb MetRS inh 9.4*, AI-2 QS mod 26.3, bovine MsrA act -0.8, Tb MetRS conf 21.1*, Jurkat cytotox 7.5 and TbMetRS FP orth 10.6.
Screening O=C(CCNS(=O)(=O)c1ccc(Br)s1)Nc1ccc(Cl)cc1 returned AHR act 0.5, HTR2A ag -1.9, MsrA inhibitor 0.0, Tb MetRS inh 78.1*, AI-2 QS mod 15.6, bovine MsrA act -4.0, Tb MetRS conf 85.1*, Jurkat cytotox 8.1 and TbMetRS FP orth 69.0*.
CN(C)c1ccc(C(=O)NCC2CCN(C(=O)C(=O)c3cccs3)CC2)cc1 was read as MsrA inhibitor 1.3.
Screening CC(OC(=O)c1cccc(-n2cnnn2)c1)C(=O)Nc1ccc(N(C)C)cc1 (centres undefined) returned AHR act 6.1, HTR2A ag -2.0, MsrA inhibitor -0.5, Tb MetRS inh -0.2, AI-2 QS mod 8.7 and bovine MsrA act 0.5.
For O=C(COc1cccc(-n2cnnn2)c1)Nc1ccccc1 the results were AHR act 4.2, HTR2A ag 5.0, MsrA inhibitor -0.3, Tb MetRS inh 11.1*, AI-2 QS mod 15.3, bovine MsrA act -2.7, Tb MetRS conf 18.8*, Jurkat cytotox 8.9 and TbMetRS FP orth 17.1*.
Screening COc1ccccc1Nc1nc(-c2sc(NC(=O)c3ccc([N+](=O)[O-])cc3)nc2C)cs1 returned AHR act 18.6 and AI-2 QS mod 14.4.
`Nc1ncnc2nc(SCc3ccc(Cl)cc3Cl)[nH]c12` gave AHR act 6.5, HTR2A ag 0.2, MsrA inhibitor 0.3, Tb MetRS inh 12.5*, AI-2 QS mod 15.9, bovine MsrA act -4.8, Tb MetRS conf 32.4*, Jurkat cytotox 15.5* and TbMetRS FP orth 12.4.
For COc1cccc2c(N/N=C/c3ccc(O)c(O)c3)cc(C)nc12 the results were AHR act 9.8, HTR2A ag -0.6, MsrA inhibitor 0.8, Tb MetRS inh -1.5, AI-2 QS mod 16.8 and bovine MsrA act -4.9.
`O=C(Nc1ccccc1)Nc1ccc(Cl)c(S(=O)(=O)N2CCOCC2)c1` gave AHR act 9.2, HTR2A ag -5.2, MsrA inhibitor 0.5, Tb MetRS inh 14.9*, AI-2 QS mod 11.9, bovine MsrA act 0.8, Tb MetRS conf 18.9*, Jurkat cytotox 14.3 and TbMetRS FP orth 14.9.
For COc1ccc(Nc2nc(-c3ccccc3)nc3ccccc23)cc1 the results were AHR act 7.2, HTR2A ag 7.7, MsrA inhibitor 0.8, Tb MetRS inh -1.2, AI-2 QS mod 35.9 and bovine MsrA act -4.0.

Screening results: PubChem BioAssay, several laboratories
